The source of these data is ChEMBL document CHEMBL5154910, “Preventing Influenza A Virus Infection by Mixed Inhibition of Neuraminidase and Hemagglutinin by Divalent Inhibitors” (J Med Chem, 2022).

Active and inactive are the calls of the source. The calls are words filed in the database; no cut-off is given here.

One data set relates to MDCK-II. The data set is described as follows: Cytotoxicity against dog MDCK-II cells at 5 uM. The data set is classed as toxicity, cell-based, Canis lupus familiaris. A digest of the protocol: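 MDCK-II monolayers were exposed to compound at the highest tested concentration of 5 μM in Opti-MEM at 37 °C, 5% CO2, for 4 days. Cytotoxicity was judged by microscopic inspection.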

Data set [1] is described as follows: Inhibition of Influenza virus A/Netherlands/602/2009 Neuraminidase using MUNANA as substrate incubated for 60 mins by fluorescence based whole virus assay. In a few lines: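 Whole Neth09H1N1 virus served as the NA source in place of recombinant protein. Compounds were serially diluted 1:2 in 50 mM Tris-HCl, 4 mM CaCl2, pH 6.0, with a fixed non-saturating amount of virus. MUNANA was added to 100 μM final, 37 °C for 60 min, then stopped with 0.1 M glycine, 25% ethanol, pH 10.7. Fluorescence read at ex 340/em 490 nm; IC50 determined.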

The nature of data set [2]: Inhibition of Influenza A virus (A/Anascrecca/Spain/1460/2008(H7N9)) recombinant Neuraminidase using MUNANA as substrate incubated for 60 mins by fluorescence based assay. In a few lines: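 Recombinant soluble tetrameric NA (N9 from A/Anascrecca/Spain/1460/2008 or N1 from A/Wisconsin/09/2013) was made in HEK293T cells and purified on Strep-Tactin. Compounds were serially diluted 1:2 in 50 mM Tris-HCl, 4 mM CaCl2, pH 6.0, with a fixed non-saturating amount of NA. MUNANA was added to 100 μM final, 37 °C for 60 min, then stopped with glycine/ethanol at pH 10.7. Fluorescence read at ex 340/em 490 nm; […].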

Data set [3] deals with Influenza A virus. Put plainly: Antiviral activity against Influenza virus A/Netherlands/602/2009 assessed as inhibition of virus-LAMP1 binding at 10 uM by biolayer interferometry streptavidin sensor based assay. The data set is classed as functional, organism-based. In a few lines: (§1)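 Biolayer interferometry was run at 30 °C in PBS with Ca/Mg, shaking at 1000 rpm. Streptavidin sensors were loaded to saturation with biotinylated LAMP1 carrying increased α2,6-linked sialic acids, then dipped into Neth09H1N1 virus mixed with variable compound concentrations. […] Controls had no compound, or OC only.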
(In general: BLI is a label-free optical method that tracks binding on a fibre tip over time.)

The subject of data set [4] is Influenza A virus. Put plainly: Inhibition of Influenza virus A/Netherlands/602/2009 hemagglutinin assessed as reduction of virus-LAMP1 binding in presence of oseltamivir carboxylate by biolayer interferometry. In a few lines:
as §1

For `CC[C@@H](CCCCc1cn([C@H]2[C@H](OC(C)=O)[C@@H](OC(C)=O)[C@H](n3cc(CCCC[C@H](CC)O[C@@H]4OC(C(=O)O)=C[C@H](O)[C@H]4NC(C)=O)nn3)O[C@@H]2CO)nn1)O[C@@H]1OC(C(=O)O)=C[C@H](O)[C@H]1NC(C)=O`, the Activity entry in the data set with MDCK-II was “Non-Toxic”. Also, the IC50 in data set [1] turned out to be 1500 nM; in data set [2] it was 5200 nM.

As to `CCC(CC)O[C@@H]1C=C(C(=O)O)C[C@H](N)[C@H]1NC(C)=O` [OSELTAMIVIR CARBOXYLATE], the Activity result with MDCK-II is reported as “Non-Toxic”.

Regarding `C#CCCC[C@H](CC)O[C@@H]1CC(C(=O)O)=C[C@H](O)[C@H]1NC(C)=O`, in the data set with MDCK-II, the Activity entry is “Non-Toxic”. Moreover, the IC50 in data set [2] worked out at 2900 nM. Further, in the data set on Influenza A virus [3], the inhibition entry is “Active”.

For `CCC(CC)O[C@@H]1OC(C(=O)O)=C[C@H](O)[C@H]1NC(C)=O`, the IC50 in data set [2] is 470 nM.

As for `C#CCCCC[C@@H](CC)O[C@@H]1OC(C(=O)O)=C[C@H](O)[C@H]1NC(C)=O`, the concentration for half-maximal inhibition (IC50) in data set [2] came to 28200 nM.

Take `CC[C@@H](CCCCc1cn([C@H]2[C@H](O)[C@@H](O)[C@H](n3cc(-c4ccc(-c5cn([C@@H]6O[C@H](CO)[C@@H](n7cc(CCCC[C@H](CC)O[C@@H]8OC(C(=O)O)=C[C@H](O)[C@H]8NC(C)=O)nn7)[C@H](O)[C@H]6O)nn5)cc4)nn3)O[C@@H]2CO)nn1)O[C@@H]1OC(C(=O)O)=C[C@H](O)[C@H]1NC(C)=O`: the Activity entry in the data set on MDCK-II is “Non-Toxic”. The IC50 in data set [1] stood at 80 nM; in data set [2], 3300 nM. For the same molecule, the inhibition result in the data set with Influenza A virus [3] is “Active”.

Consider `CC[C@@H](CCCCc1cn([C@H]2[C@H](O)[C@@H](O)[C@H](n3cc(-c4ccc(-c5cn([C@H]6[C@H](O)[C@@H](O)[C@H](n7cc(-c8ccc(-c9cn([C@@H]%10O[C@H](CO)[C@@H](n%11cc(CCCC[C@H](CC)O[C@@H]%12OC(C(=O)O)=C[C@H](O)[C@H]%12NC(C)=O)nn%11)[C@H](O)[C@H]%10O)nn9)cc8)nn7)O[C@@H]6CO)nn5)cc4)nn3)O[C@@H]2CO)nn1)O[C@@H]1OC(C(=O)O)=C[C@H](O)[C@H]1NC(C)=O`, for which the Activity entry with MDCK-II is recorded as “Non-Toxic”. Also, the inhibition entry in the data set with Influenza A virus [4] and in the data set with Influenza A virus [3] was “Active” throughout.

In the case of `CC[C@@H](CCCCc1cn([C@H]2[C@H](O)[C@@H](O)[C@H](n3cc(-c4ccc(-c5cn([C@@H]6O[C@H](CO)[C@@H](n7cc(-c8cc(O)c(-c9cn([C@@H]%10O[C@H](CO)[C@@H](n%11cc(-c%12ccc(-c%13cn([C@@H]%14O[C@H](CO)[C@@H](n%15cc(CCCC[C@H](CC)O[C@@H]%16OC(C(=O)O)=C[C@H](O)[C@H]%16NC(C)=O)nn%15)[C@H](O)[C@H]%14O)nn%13)cc%12)nn%11)[C@H](O)[C@H]%10O)nn9)cc8O)nn7)[C@H](O)[C@H]6O)nn5)cc4)nn3)O[C@@H]2CO)nn1)O[C@@H]1OC(C(=O)O)=C[C@H](N)[C@H]1NC(C)=O`, the Activity result in the data set on MDCK-II is “Non-Toxic”. Also, the inhibition entry in the data set with Influenza A virus [3] was “Active”.

On to `CC[C@@H](CCCCc1cn([C@H]2[C@H](OC(C)=O)[C@@H](OC(C)=O)[C@H](n3cc(CCCC[C@H](CC)O[C@@H]4OC(C(=O)O)=C[C@H](O)[C@H]4NC(C)=O)nn3)O[C@@H]2COC(C)=O)nn1)O[C@@H]1OC(C(=O)O)=C[C@H](O)[C@H]1NC(C)=O`, for which the Activity result in the data set on MDCK-II is listed as “Non-Toxic”.

In general, IC50 refers to the concentration that gives 50% inhibition.
